Experimental data from different studies.
Target: Calcium/calmodulin-dependent protein kinase type II subunit alpha (CAMK2A, Homo sapiens, UniProt Q9UQM7)

Compound | read-out | mode | technique | tested at | endpoint | result
Nc1ncnc2occ(-c3ccc(NC(=O)Nc4cc(C(F)(F)F)ccc4F)cc3)c12 | enzyme activity | inhibitor |  | 20 µM | remaining activity | 61%
O=C1NC(=O)c2cc(Nc3ccc(F)cc3)c(Nc3ccc(F)cc3)cc21 | cell-free assay | inhibitor |  | 0.5 µM | remaining signal | 103%
N#Cc1ccc(Nc2ccc3[nH]c(=O)[nH]c3c2)c(Cl)c1 | cell-free assay |  | competition with immobilised ligand | 1 µM | remaining binding | 84%
CC(C)(O)[C@H]1CC[C@H](Nc2ccc3ncc(-c4cccc(C(F)(F)F)c4)n3n2)CC1 | enzyme activity | inhibitor |  | 1 µM | remaining activity | 80.7%
Cc1ccc(C(=O)Nc2ccc(CN3CCN(C)CC3)c(C(F)(F)F)c2)cc1C#Cc1cnc2cccnn12 | enzyme activity | inhibitor |  | 23.5 nM | remaining activity | 95%
Nc1cnc(N2CCc3cc(S(=O)(=O)Nc4c(F)cc(Cl)cc4F)cc(N4CCCC4=O)c32)nc1 | cell-free assay |  | competition with immobilised ligand | 1 µM | remaining binding | 92%
CC(C)(C)c1nc(-c2cccc(NS(=O)(=O)c3c(F)cccc3F)c2F)c(-c2ccnc(N)n2)s1 | enzyme activity | inhibitor | radiometric | 1 µM | remaining activity | 81%
CN1CCN(c2cnc3c(C4CCN(C(=O)c5ccc(OC(F)(F)F)cc5N)CC4)ncnc3c2)CC1 | cell-free assay |  | competition with immobilised ligand | 1 µM | remaining binding | 69%
Cn1c2c(Cl)c(Cl)ccc2c2cn[nH]c(=O)c21 | thermal stability |  | DSF | 10 µM | ΔTm | 0.8 °C
CS(=O)(=O)CCNCc1ccc(-c2ccc3ncnc(Nc4ccc(OCc5cccc(F)c5)c(Cl)c4)c3c2)o1 | cell-free assay |  |  | 0.5 µM | remaining signal | 98.6%
Cc1ccc(C(=O)NCc2ccsc2)cc1C#Cc1cn(C(C)C)c2ncnc(N)c12 | enzyme activity | inhibitor |  | 1 µM | activity vs control | 113%
Cn1c2c(c3ccc(Cl)c(Cl)c31)C(C#N)C1(CCN(C(=O)OC(C)(C)C)CC1)NC2=O (racemic) | thermal stability |  | DSF | 10 µM | ΔTm | 0 °C
Cc1ncc([N+](=O)[O-])n1C(=NO)c1ccccc1C(F)(F)F | enzyme activity | inhibitor |  | 10 µM | inhibition | 25.3%
Cn1c2c(Cl)c(Cl)ccc2c2cc(N)[nH]c(=O)c21 | thermal stability |  | DSF | 10 µM | ΔTm | 0.9 °C
O=C1Nc2ccc(Cl)cc2C1=Cc1cc(Cl)c(O)c(Cl)c1 | cell-free assay |  |  | 0.5 µM | remaining signal | 92.9%
Cc1c(NC(=O)c2cc(C(N)=O)nc3cc(F)ccc23)c(C(F)(F)F)nn1Cc1ccc(C(C)(C)C)cc1 | cell-free assay |  | competition with immobilised ligand | 1 µM | remaining binding | 89%
CCC1(CC)NC(=O)c2c(c3ccc(Cl)c(Cl)c3n2C)C1C#N (stereo not shown) | thermal stability |  | DSF | 10 µM | ΔTm | 0.7 °C
CCC(=N\O)/C(C)=C/c1ccc(F)cc1 | cell-free assay |  | competition with immobilised ligand | 1 µM | remaining binding | 81%
COc1cc2ncnc(Nc3ccc(Oc4ccccc4)cc3C)c2cc1OC | enzyme activity | inhibitor |  | 1 µM | inhibition | -1%
CSc1nc(C)c(-c2ccnc(Nc3ccc(N4CCOCC4)cc3)c2)[nH]1 | enzyme activity | inhibitor |  | 10 µM | inhibition | -5.7%
C[C@@H]1CN(c2cc(-c3n[nH]c4ccc(OC5(C)CC5)cc34)ncn2)C[C@H](C)O1 | cell-free assay |  | competition with immobilised ligand | 0.1 µM | remaining binding | 100%
CCCS(=O)(=O)Nc1ccc(F)c(C(=O)c2c[nH]c3ncc(-c4ccc(Cl)cc4)cc23)c1F | enzyme activity | inhibitor |  | 1 µM | inhibition | < 20%
Cc1ccc(NC(=O)c2ccc(CN3CCN(C)CC3)cc2)cc1Nc1nccc(-c2cccnc2)n1 | enzyme activity | inhibitor |  | 0.5 µM | activity vs control | 100%
CN(C)C(=O)Cn1cc(-c2nc(C3(c4ccc(-c5cnc(N)nc5)cc4)CC3)no2)cn1 | cell-free assay |  | competition with immobilised ligand | 1 µM | remaining binding | 100%
O=C(Nc1cnn(-c2csc(C(=O)NC3COC3)c2)c1)Nc1ccccc1Cl | enzyme activity | inhibitor |  | 5 µM | remaining activity | 100%
